TRAIL sens C8 = caspase-8 TRAIL sensitization | NB7+C8 cells + TRAIL, ATPlite viability luminescence | inhibition (viability loss, TRAIL sensitization), % at 10 µM | actives 1% (n = 360,000) | AID 624354;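 active = compounds causing at least 50% loss of cell viability in the single-dose screen, relative to plate controls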
PPC-1+TRAIL kill = PPC-1 cancer cell killing with TRAIL present; PPC-1 cells + TRAIL, ATPLite viability luminescence; cell killing (% activity), % at 4 µM or 5 µM; actives 0.41% (n = 220,000);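 active = cell killing above 50% in the first pass at 4 µM, then a duplicate retest at 5 µM averaging 50% or more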
FLuc inhib CS = counter-screen for luciferase assay inhibitors: firefly luciferase inhibition; P08659; ATPLite firefly luciferase biochemical luminescence, 10 min; inhibition, % at 10 µM; actives 1.5% (n = 200,000); AID 1006;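 active = inhibition above about 50% when tested at 10 µM, limit read from the data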
Target sequence (P08659 whole entry, looked up): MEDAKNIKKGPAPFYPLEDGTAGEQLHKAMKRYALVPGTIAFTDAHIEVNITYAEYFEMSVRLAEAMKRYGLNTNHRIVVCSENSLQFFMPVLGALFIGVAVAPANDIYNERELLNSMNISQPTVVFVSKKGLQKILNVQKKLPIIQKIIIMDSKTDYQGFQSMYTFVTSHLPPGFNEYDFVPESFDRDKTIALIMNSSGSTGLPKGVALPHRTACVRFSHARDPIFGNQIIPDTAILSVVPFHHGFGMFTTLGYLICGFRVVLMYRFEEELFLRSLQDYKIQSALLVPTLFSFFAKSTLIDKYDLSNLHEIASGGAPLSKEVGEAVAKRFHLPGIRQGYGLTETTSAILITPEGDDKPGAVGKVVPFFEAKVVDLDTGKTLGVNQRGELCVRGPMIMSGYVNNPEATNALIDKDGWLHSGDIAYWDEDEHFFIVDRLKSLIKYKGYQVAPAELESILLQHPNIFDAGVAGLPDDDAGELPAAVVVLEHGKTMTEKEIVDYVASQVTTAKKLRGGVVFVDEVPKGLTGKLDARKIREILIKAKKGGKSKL
FLuc stim CS = affects firefly luciferase, flagging false hits in luciferase stimulation screens. P08659. ATPlite luciferase biochemical, luminescence, 10 min; 0 = ATP-free wells, 1 = DMSO control. activation factor at 10 µM. 200,000 tested, under 10 active. AID 1027;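 active = luciferase activation factor, scaled between plate controls, of at least 2 with compound at 10 µM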
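assay system = Luciferase/luciferin detection reagent, cell-free biochemical luciferase assay | also added = ATP substrate | times = 10 min post-reagent at room temperature | measured by = luminescence from luciferase reaction | measure = luciferase activation, seen as luminescence increase over controls | benchmarks = low control with PBS replacing ATP, high control enzyme plus ATP without compound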
Hits are given with their value; i = inactive; nt = no result shown. Shown are actives, neighbours in structure and some others; about 1.6% of the full set was active somewhere.

SMILES	TRAIL sens C8	PPC-1+TRAIL kill	FLuc inhib CS	FLuc stim CS
COc1ccc(N2CCN(C(=O)C3CCCN3S(=O)(=O)c3cccc4nsnc34)CC2)cc1 (centres undefined)	i	nt	nt	nt
Cc1ccc(C(CNS(=O)(=O)c2cc(F)ccc2F)N2CCN(C)CC2)cc1 (centres undefined)	i	nt	nt	nt
CCc1ccc2oc(-c3cc(N)ccc3O)nc2c1	65.4	i	88.3	i
Cc1cc(N(C)C)ccc1N=Nc1ccc2ncccc2c1	i	i	nt	nt
O=C1CN(c2nc(-c3cccnc3)nc3sc4c(c23)CCCC4)CCN1	i	i	i	i
Cn1c(O)c(N=NC(=O)c2ccco2)c2ccccc21	i	i	64.3	i
Cc1noc(/C=C/N(C)C)c1S(=O)(=O)N1CCCC(C(=O)Nc2ccc(F)cc2F)C1 (centres undefined)	i	nt	nt	nt
Cc1cc(C)n2nc(C(=O)OCC(=O)N3C(C)CCCC3C)nc2n1 (centres undefined)	i	nt	nt	nt
O=C1N/C(=N\N=C\c2ccc3ncccc3c2)SC1Cc1ccc(SC(F)F)cc1 (centres undefined)	i	i	61	i
O=C(COc1ccccc1)Nc1ccc(-c2ccc(N3CCOCC3)nn2)cc1	i	nt	nt	nt
COc1cccc(-c2nnc(SCC3CNC(=O)O3)n2-c2ccc(Cl)cc2)c1 (centres undefined)	i	i	i	i
Cc1ccc(/C=C2\CCC(C3CCCC3)C2=O)cc1 (centres undefined)	i	i	57	i
COc1ccc2nc(NC(=O)c3cnccn3)sc2c1	52.6	i	62.6	i
CSc1ccccc1C(=O)Nc1ccc2c(c1)OCCO2	i	i	i	i
CCOC(=O)C(=C1Nc2ccccc2N1)n1c(-c2cccnc2)nc2ccccc21	71	nt	nt	nt
CCC(=O)OCC(=O)N=c1sccn1Cc1ccc(C)cc1	i	nt	nt	nt
CN1CCc2c(sc(NC(=O)c3ccc([N+](=O)[O-])o3)c2C(N)=O)C1	59.9	nt	nt	nt
Cc1nc2c(-c3ccc(F)cc3)cnn2c(N)c1-c1ccccc1	83.5	nt	nt	nt
CCOC(=O)N1CCN(C(=O)CCCn2c(=S)[nH]c3ccccc3c2=O)CC1	i	i	i	i
CC[C@@]1(O)C(=O)OCc2c1cc1n(c2=O)Cc2cc3c(CN(C)C)c(O)ccc3nc2-1	i	nt	nt	nt
COc1ccc(NC(=O)c2nc(S(=O)(=O)Cc3cccc(C)c3)ncc2Cl)c(OC)c1	51.6	nt	nt	nt
Cc1ccccc1S(=O)(=O)N(C)C[C@H]1OCc2cnnn2CCCC(=O)N([C@H](C)CO)C[C@H]1C	i	nt	nt	nt
c1ccc(Cc2noc(CN3CCN(CCOc4ccccc4)CC3)n2)cc1	i	i	i	i
COc1ccc(-c2nn(-c3ccccc3)cc2C(=O)O)cc1OC	i	i	81.9	i
Cc1ccccc1C(=O)Nc1ccc2c(c1)OCCO2	61.8	nt	nt	nt
SMILES	TRAIL sens C8	PPC-1+TRAIL kill	FLuc inhib CS	FLuc stim CS
CN1CCN(c2ccc(-c3cccc(NC(=O)COc4ccccc4)c3)nn2)CC1	64	nt	nt	nt
CN(NC(=O)c1ccc(Cl)cc1)c1nc(-c2ccccc2)nnc1C(F)(F)F	49	i	i	i
O=C(N/N=C/c1ccccc1O)c1cccc(C(F)(F)F)c1	i	52	i	i
CN(C)CCCN(C(=O)c1ccc(S(=O)(=O)N2CCc3ccccc3C2)cc1)c1nc2ccc(F)cc2s1	85	nt	nt	nt
CCC(=O)Nc1cccc(-c2ccc(N3CCN(C)CC3)nn2)c1	i	nt	nt	nt
COc1ccc(Cc2nnc(N/N=C/c3ccc(Br)cc3)[nH]c2=O)cc1OC	i	i	nt	nt
CC(=O)Nc1ccc(NC(=O)c2c(C)nc3ccccn23)cc1	i	i	i	i
Cc1ccc(-n2c(C)cc(C(=O)COC(=O)c3ccc[nH]c3=O)c2C)cc1	61	i	81	i
Nc1nn(-c2ccccc2)c(N)c1N=Nc1cccc(F)c1	i	i	nt	nt
Cc1nn2c(-c3ccc(Cl)cc3Cl)nnc2s1	i	i	i	i
CCc1ccc(NC(=O)c2noc3c2CCCCC3)cc1	i	i	i	i
COc1cccc(-c2cc(C(=O)N3CCCCCC3)no2)c1	i	i	62	i
Cc1ccc2nc(NC(=O)c3ccccc3F)sc2c1	58.5	nt	nt	nt
Cc1ccc(C(=O)COC(=O)c2cc(=O)[nH]c3ccccc23)cc1C	i	i	55	i
O=C(Oc1ccc2ccccc2c1Cl)N1CCCC1	i	i	i	i
Cc1ccc(NC(=S)c2nc3ccccc3s2)cc1	43.9	i	65.8	i
Nc1ccc2nc(-c3cc(Cl)c(N)c(Cl)c3)[nH]c2c1	i	i	i	i
Cc1cc(/C=C2/NC(=S)NC2=O)c(C)n1-c1cccnc1	i	i	71	i
NS(=O)(=O)c1cccc(NC(=O)/C=C/c2cccs2)c1	i	i	73.2	i
N=c1c2c(n(Cc3ccc(Cl)c(Cl)c3)c3c1CCC3)CCCC2	65.2	i	i	i
CC(=O)N1CCN(C2=Nc3cccc4cccc2c34)CC1	i	i	i	i
CCC(=O)N(C1=C(NC)C(=O)c2ccccc2C1=O)C(C)C	i	i	i	i
CC(C)(C)NC(=O)C(c1ccncc1)n1c(-c2ccc(C(F)(F)F)cc2)nc2ccccc21 (centres undefined)	79.5	nt	nt	nt
COc1cc(CNCc2ccc(SC)cc2)cc(OC)c1	i	i	i	i
COc1oc(C(=O)NC2CCCCC2)c(-c2ccc(Cl)cc2)c1S(=O)(=O)c1ccccc1	88.6	nt	nt	nt
SMILES	TRAIL sens C8	PPC-1+TRAIL kill	FLuc inhib CS	FLuc stim CS
Cc1cccc(CS(=O)(=O)c2ncc(Cl)c(C(=O)Nc3c(C)cccc3C)n2)c1	i	nt	nt	nt
CN(C)CCC(=O)N1C/C(=C/c2ccccc2)C(=O)/C(=C\c2ccccc2)C1	94.8	nt	nt	nt
Cc1ccc(NC(=O)c2cc(C)on2)cc1	i	i	i	i
CCc1ccc(Nc2nnc(SCC(=O)Nc3ccc(C(=O)O)cc3)s2)cc1	58.9	i	nt	nt
CCCCNC(=O)c1ccc(Cn2c(=S)[nH]c3c([nH]c4ccc(OC)cc43)c2=O)cc1	70.4	i	i	i
O=C(c1ccc(N2C(=O)CCC2=O)cc1)N1CCCSC1=Nc1ccccc1	i	nt	nt	nt
CCOc1ccc(-c2cnc3ccccc3n2)cc1	66	i	nt	nt
CSc1ccccc1-c1nc(-c2ccncc2)no1	i	nt	nt	nt
COc1cccc(/C=N/Nc2ncnc(N)c2[N+](=O)[O-])c1OC	i	i	78.1	i
CC(NC(=O)C(=O)NN=C1CCCCCCCCCCC1)c1ccccc1 (centres undefined)	i	i	i	i
O=C(Nc1ccccc1)Nc1cc(Cl)cc(Cl)c1	i	i	i	i
CCOc1ccc(C(=O)NN2C(=S)NC(C)(C)C=C2C)cc1	i	i	nt	nt
COc1ccc(OC(=O)N2C/C(=C/c3ccccc3)C(=O)/C(=C\c3ccccc3)C2)cc1	51.7	nt	nt	nt
Cc1nc(-c2ccc(NC(=O)c3ccccc3C)cc2)cs1	i	i	62	i
Cc1ccc(-c2cc(-c3ccccc3)no2)c(O)c1	78.3	i	87.0	i
Cc1ccc2nc3sc(C(=O)N4CCOCC4)c(N)c3cc2c1	i	i	81	i
Cc1ccccc1-c1ccccc1CN1[C@@H](C(C)C)COCCS1(=O)=O	i	nt	nt	nt
Cc1ccc(NC(=O)c2ccc3nc[nH]c3c2)nc1	i	nt	nt	nt
O=C(O)c1cc(S(=O)(=O)Nc2ccc3cn[nH]c3c2)ccc1O	i	nt	nt	nt
N/C(=N\OC(=O)Cc1ccccc1)c1ccccn1	i	i	i	i

Source: PubChem BioAssay
